This data set can be described thus: Toxicity liver stage against HepG2, at 10uM. Particulars: human, HepG2-A16-CD81EGFP cells; read-out: INHIBITION
Further details: test concentration 10 uM, cell line HepG2-A16-CD81EGFP. It counts as cell-based. The gist of the method:
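Uninfected HepG2-A16-CD81EGFP cells, 3 × 10^3 per well, 1536-well, plated on prespotted compound at 10 μM final, parasite-free screening media added to match infected plates; puromycin 10 μM positive, DMSO 0.5% negative; run in parallel with 48 h PbLuc assay at 37 °C, 5% CO2; viability by CellTiter-Glo luminescence, normalized to controls.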
For the compound `COc1ccc(NC(=O)CSc2nc(C)cc(C)n2)cn1`, the cytotoxicity at 10 µM is -0.384%.

As for `CCOc1ccc(Oc2cc(CN)ccn2)cc1`, the cytotoxicity at 10 µM came to 0.102%. The result for `O=c1c2ccccc2nnn1CN(CC1CCOC1)C1CC1` (stereo not drawn) reads -0.543%; that for `Cc1ccc2[nH]c(CO[C@H]3CN(c4ccc(C#N)cn4)C[C@H]3F)nc2c1`, -1.6%; that for `COc1ccc2nc3n(c2c1)[C@@H](CNC(=O)c1cncnc1)COC3`, 0.488%. As for `COc1ccc(CN2CCOC[C@H](OCc3ccccc3)C2)cc1`, the cytotoxicity at 10 µM amounted to 2.79%.

Turning to `Fc1ccc2c(c1)nc1n2[C@@H](CNCc2nccs2)COC1`, the cytotoxicity at 10 µM is 1.07%. On to `COCC(=O)N[C@H]1C[C@H]2C(=O)NC[C@@H](CCC(=O)NC3CC3)N2C1`, for which the cytotoxicity at 10 µM came to 10.7%. Take `CCC(C)NC(=O)CCn1ccc(C)n1` (stereo not drawn): the cytotoxicity at 10 µM is -0.634%. `N#CCCN(CC1CCCO1)C(=O)c1ccc(C#N)cc1` (stereo not drawn): the cytotoxicity at 10 µM was -2.45%. In the case of `O=C(c1ccc[nH]1)N1CC2(CCN(c3ncccn3)C2)C1`, the cytotoxicity at 10 µM was found to be 2.26%. Take `CCn1nnc2c1CCN(C(=O)c1ccc3c(c1)OCO3)C2COC` (stereo not drawn): the cytotoxicity at 10 µM was determined as 6.43%. Take `CCS(=O)(=O)N1Cc2ccnn2CC(c2nc(C)no2)C1` (stereo not drawn): the cytotoxicity at 10 µM turned out to be 6.86%. As to `O=C(O)c1nnn(-c2ccc(Cl)c(C(F)(F)F)c2)c1-c1ccncc1`, the cytotoxicity at 10 µM is 8.63%. Consider `Cn1cc(C(=O)N2C[C@@H]3COC[C@]3(COCc3cccnc3)C2)cn1`, for which the cytotoxicity at 10 µM was -0.8%.

As to `O=C(c1ccc[nH]1)N1CCCC2(CCN(c3ccsc3)C2=O)C1` (stereo not drawn), the cytotoxicity at 10 µM is -0.449%. The result for `COc1ccccc1Nc1nc2c(C)nn(C)c2c(=O)n1C` reads 2.56%.

For `Cn1c(=O)oc2ccc(S(=O)(=O)N3CCC(c4ccccc4)C3)cc21` (stereo not drawn), the cytotoxicity at 10 µM turned out to be 5.43%.

For `Cc1nn(CC(=O)N2CCN(Cc3cnn(C)c3C)CC2)cc1Br`, the cytotoxicity at 10 µM is -7.55%. As for `N#Cc1c[nH]nc1NCc1ccc2c(c1)OCO2`, the cytotoxicity at 10 µM was -8.75%. Take `COCCC(=O)N1Cc2nc3c(C)c(-c4cccs4)nn3c(O)c2C1`: the cytotoxicity at 10 µM was -1.19%. Take `C[C@@H]1CN(Cc2ccco2)CCN1C(=O)Cc1ccccc1F`: the cytotoxicity at 10 µM turned out to be 4.94%. As to `O=C1NC2(CCCN(C(=O)CCn3cncn3)C2)Oc2ccccc21` (stereo not drawn), the cytotoxicity at 10 µM worked out at 3.08%. Regarding `COc1cc2c(cc1CCC(=O)O)CCC2`, the cytotoxicity at 10 µM came to 1.11%. As to `Cc1cc(-c2ccccc2)nc(C2CCCN2S(C)(=O)=O)n1` (stereo not drawn), the cytotoxicity at 10 µM was 3.5%.

As to `Cc1cc(C)n2ncc(CN3C[C@@H](O)[C@H](Oc4ccccc4)C3)c2n1`, the cytotoxicity at 10 µM is -33%. Take `CCCNC(=O)c1cc(C2CCCN(Cc3ccccn3)C2)no1` (stereo not drawn): the cytotoxicity at 10 µM is -32%. The figure for `O=S(=O)(N1CCOCC1)N1CCCC1Cn1cccn1` (stereo not drawn) is -8.18%; for `Cn1ccc(C(=O)N2CCOC(c3ccccn3)C2)cc1=O` (stereo not drawn) it is -31.4%; for `CCc1ccccc1Nc1noc2c1CN(C(=O)CCOC)CC2` it is -16.6%. The result for `COCCN1CCC(c2cncc(-c3cccc(Cl)c3)n2)CC1` reads -29.9%; that for `Cn1cnc(CNC(=O)c2ccccc2-n2cc(CN)cn2)c1`, -16.9%.

For `O=C(O)COc1ccccc1CN1CCCC1c1ccncn1` (stereo not drawn), the cytotoxicity at 10 µM was -29.2%. Turning to `CCS(=O)(=O)NCCNc1c(C#N)cnc2c(F)cc(F)cc12`, the cytotoxicity at 10 µM is 16.2%. For `CCOc1cccc(NCc2cnc(N3CCN(C)CC3)nc2)n1`, the cytotoxicity at 10 µM came out at 1.75%.

With `CCN(CC)S(=O)(=O)NC(=O)c1cc(C)n(-c2ccccc2)n1`, the cytotoxicity at 10 µM is -9.68%. The figure for `Cc1cc(-n2c(C)cn(CN(C)Cc3ccccc3)c2=O)no1` is 10.3%. As to `FC(F)(F)CCN(Cc1ccon1)C1CCC1`, the cytotoxicity at 10 µM was 1.19%.

In the case of `Cc1ccc(NC(=O)C2CCCN2C(=O)C2CC2)nc1` (stereo not drawn), the cytotoxicity at 10 µM is -2.15%. With `CNC(=O)c1cccc(CN2CCC(N(C)Cc3noc(C)n3)C2)c1` (stereo not drawn), the cytotoxicity at 10 µM was found to be 4.37%. As to `COCCn1cc(NC(=O)NC(C)c2ccc(Cl)s2)cn1` (stereo not drawn), the cytotoxicity at 10 µM was determined as 7.25%. In the case of `CCOCCCOC(=O)c1ccc2c(c1)[nH]c(=O)n2C`, the cytotoxicity at 10 µM was 3.54%. The result for `Fc1ccccc1CN1CCC(c2n[nH]c(C3CC3)n2)CC1` reads 6.21%; that for `CS(=O)(=O)Nc1cccc(CNC(=O)CCc2ccsc2)c1`, 2.24%; that for `CCNC(=O)C1CCCN(c2cccc(C(F)(F)F)n2)C1` (stereo not drawn), 3.4%. Regarding `CCOCCN1CCN(CCc2nc3ccccc3c(=O)[nH]2)CC1`, the cytotoxicity at 10 µM worked out at 4.12%.

Take `COc1cc(CN(C)C(=O)NCc2nccs2)ccc1SC`: the cytotoxicity at 10 µM is -7.66%. Turning to `NCC1(c2cccc(C(F)(F)F)c2)CCC1`, the cytotoxicity at 10 µM is -4.27%. Turning to `c1ccc(-c2nc(CN3CCOC(Cn4cccn4)C3)cs2)cc1` (stereo not drawn), the cytotoxicity at 10 µM was found to be 8.62%. For `CCCOc1ccc(Cl)cc1NC(=O)NCCC(=O)N(C)C`, the cytotoxicity at 10 µM was -0.734%. Turning to `NC(=O)c1cnc(NC2CCN(c3ccccn3)CC2)c(Cl)c1`, the cytotoxicity at 10 µM is 13.8%. For `CCOCCC(=O)Nc1cc(C)cnc1OC`, the cytotoxicity at 10 µM was 18.9%. Regarding `CCN(C(C)=O)C(c1cccnc1)c1cc(C)cc(C)c1` (stereo not drawn), the cytotoxicity at 10 µM came out at 6.72%. `O=C(NC1CCCN(c2ccc(OC(F)F)cc2)C1)c1cnc[nH]1` (stereo not drawn): the cytotoxicity at 10 µM was -2.15%. In the case of `NS(=O)(=O)N1CCC(CSc2ccccc2)C1` (stereo not drawn), the cytotoxicity at 10 µM is -9.8%. As for `CN(C(=O)CN(Cc1cccc(O)c1)C1CCC(O)CC1)C1CC1` (stereo not drawn), the cytotoxicity at 10 µM was -0.586%. For `Cc1cccc(C(C)(C)CNc2cn[nH]c(=O)c2Cl)c1`, the cytotoxicity at 10 µM was found to be 23.3%.

With `CCOC(C)c1nc(Cn2cccn2)cs1` (stereo not drawn), the cytotoxicity at 10 µM is 1.04%.

Take `NC(=O)CCn1nnc(-c2cc3ccccc3o2)n1`: the cytotoxicity at 10 µM amounted to 4.56%. Regarding `OCC(CO)Nc1ccc2ccc(Cl)c(Cl)c2n1`, the cytotoxicity at 10 µM was -8.82%.

Regarding `CN(CC(N)=O)C(=O)C1Cc2cc(Cl)ccc2O1` (stereo not drawn), the cytotoxicity at 10 µM worked out at 2.93%.

Turning to `Cc1cc(C2CCCN2c2ncc(C(N)=O)cc2Cl)no1` (stereo not drawn), the cytotoxicity at 10 µM was -4.57%. The result for `Cc1cc(C(=O)NCCN2CCCC(C)C2)nn1C(C)(C)C` (stereo not drawn) reads 9.34%; that for `CCNc1cc2c(nn1)CCN(C(=O)c1ccc(-n3cccn3)nc1)C2`, 5.05%; that for `CN(Cc1ccncc1)C(=O)Nc1cnn(CC2CCCO2)c1` (stereo not drawn), -0.291%. The result for `Cc1noc([C@]23COC[C@H]2CN(C(=O)COC2CCCC2)C3)n1` reads -104%; that for `Cn1ncc2c1C(COCC1CC1)CN(Cc1ccc(F)cc1)C2` (stereo not drawn), 1.23%; that for `Cn1cc2ncn(C3CCN(c4ccccc4F)CC3)c(=O)c2n1`, 4.44%. As for `N#Cc1cccc(N2CCC(c3nccn3Cc3cscn3)CC2)n1`, the cytotoxicity at 10 µM worked out at 1.46%.

As for `COc1nc2c(cc1C(=O)NCCc1nc3c(s1)CCC3)CCC2`, the cytotoxicity at 10 µM was 5.05%. With `CCN(C)S(=O)(=O)N1CCCC(c2cccc(C(=O)O)c2)C1` (stereo not drawn), the cytotoxicity at 10 µM came out at 0.91%. `COc1cnc(N2CCC(c3ncc[nH]3)CC2)nc1`: the cytotoxicity at 10 µM came out at 0.852%. For the compound `CC(C)c1cc(N2CCSCC2)n2nccc2n1`, the cytotoxicity at 10 µM was 4.66%. For `c1cncc(Cc2nnc3n2CCN(CC2CCOC2)CC3)c1` (stereo not drawn), the cytotoxicity at 10 µM is -2.11%. The result for `COC(=O)CCCNC(=O)c1cc(COc2cncc(Cl)c2)on1` reads 8.23%; that for `CC(C)(CN1CCCC1)CN1CCC(Cn2cc(CCO)nn2)CC1`, 1.87%; that for `Nc1nc2c(c(N3CCOCC3)n1)CCN(C(=O)c1ccc[nH]1)CC2`, -2.02%.

In the case of `COCCN1CCCC2(CCN(c3ncc(Cl)cc3Cl)C2)C1=O` (stereo not drawn), the cytotoxicity at 10 µM is 9.44%. Take `Cc1cc(N2CC[C@H](O)C2)n2nc(C)c(C)c2n1`: the cytotoxicity at 10 µM is -3.62%.

As to `Cc1cc(C)n(CCC2CC(=O)Nc3cc(O)c(C)cc32)n1` (stereo not drawn), the cytotoxicity at 10 µM is -1.74%. For the compound `Cc1nsc(NC(=O)N2CCC(C(C)(C)O)CC2)n1`, the cytotoxicity at 10 µM is 17.5%. As for `O=C(O)C(c1ccc2c(c1)OCCO2)N1CCCCCC1` (stereo not drawn), the cytotoxicity at 10 µM was -3.26%.

Turning to `O=C(CCc1ccc(O)cc1)N1CCC(Cc2ccc(CO)cc2)C1` (stereo not drawn), the cytotoxicity at 10 µM was 14.8%. Consider `O=C1C(NCc2nnc3n2CCCC3)CCCN1c1ccccc1` (stereo not drawn), for which the cytotoxicity at 10 µM was -9.69%. As for `N#Cc1cccnc1N1CCC(C2CCCCCN2C(N)=O)CC1` (stereo not drawn), the cytotoxicity at 10 µM is -2.51%. The figure for `CCc1nnc2n1CCN(Cc1ncc(-c3ccc(Cl)cc3)o1)C2` is -9.66%; for `Cc1noc(C)c1CCC(=O)N1CCCN(Cc2cscn2)CC1` it is -4.51%; for `COc1cccc(CCC(=O)N2CCCCC2Cn2cccn2)c1` (stereo not drawn) it is -11.3%.

Take `O=C(N1CCOCC1)N1CCC2(CCNC2)C1` (stereo not drawn): the cytotoxicity at 10 µM was -2.89%. For the compound `CC1c2ncc(CNC(=O)C3CC3)n2CCN1Cc1cccnc1` (stereo not drawn), the cytotoxicity at 10 µM was -3.76%. Take `c1cnc(N2CCC3(CCN(CC4CC4)CC3)CC2)nc1`: the cytotoxicity at 10 µM came out at 0.77%. As for `Cc1nc(COC[C@@]23CCC[C@@H]2CN(CC2CCOCC2)C3)cs1`, the cytotoxicity at 10 µM was found to be 7.98%. The result for `CN(C[C@@H]1CCC[C@@H]2CN(Cc3cccnc3)C[C@@H]21)C1CC1` reads 8.01%.

In the case of `CC(=O)N1CCCC2(C1)CN(c1ncc(C)cn1)CCO2` (stereo not drawn), the cytotoxicity at 10 µM is 14%. For `O=C(Nc1cc(C(F)(F)F)c[nH]c1=O)C1CCCCN1` (stereo not drawn), the cytotoxicity at 10 µM is -0.924%. For the compound `O=C([C@@H]1COC[C@H]2CN(C3CCOCC3)C[C@H]21)N1CCOCC1`, the cytotoxicity at 10 µM was -4.14%. Turning to `O=C1CC2(CCN(CC3CC3)C2)CN1c1cccc(F)c1` (stereo not drawn), the cytotoxicity at 10 µM was -6.25%. With `CCn1cc(-n2cc3nc(N4CCN(C)CC4)[nH]cc-3c2=O)cn1`, the cytotoxicity at 10 µM was 1.54%.

These data come from ChEMBL document CHEMBL4513216, “Probing the Open Global Health Chemical Diversity Library for Multistage-Active Starting Points for Next-Generation Antimalarials” (ACS Infect Dis, 2020).
